Hits are enriched below; roughly 0.72% of the tested compounds scored in any of these assays.
bIAP inhibitor: intestinal alkaline phosphatase (bovine) inhibition; inhibition, % at 20 µM; 190,000 tested, under 10 active; purified bovine IAP, CDP-star luminescence, 30 min;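 active = over 50% inhibition of intestinal alkaline phosphatase at 20 µM in the single-dose screen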
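System: Purified bovine intestinal alkaline phosphatase (IAP) enzyme | Input: IAP diluted 1/65,000,000 in the well | Also added: CDP-star chemiluminescent phosphatase substrate, 30 µM final | Dosing: 20 µM single dose | Times: Enzyme reaction for 30 min at room temperature | Detection: Luminescence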
bIAP activator: increases bovine intestinal alkaline phosphatase activity | AID 1016 | activation factor at 20 µM | actives 0.17% (n = 200,000) | purified bovine IAP, CDP-star luminescence, 30 min; active compounds read high; fold of DMSO-control signal, blank-subtracted;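 active = activation factor of 2 or more at 20 µM, a signal rise over negative controls twice the positive control's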
mIAP activ: mouse IAP activation. muIAP, CDP-Star luminescence, 30 min; active compounds read high; 1 = vehicle-only enzyme signal, 0 = enzyme-free wells. activation factor at 10 µM. actives 0.24% (n = 330,000). AID 2805;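 active = activation factor of at least 2 at 20 µM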
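System: Mouse IAP enzyme | Also added: CDP-Star substrate | Dosing: Compounds dispensed in DMSO | Schedule: 30 min enzyme-substrate-compound incubation at room temperature | Technique: Chemiluminescence readout | Control set: DMSO-only wells and no-enzyme negative control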
hIAP activ: human IAP activation; P09923; purified human IAP, CDP-Star luminescence, 30 min; active compounds read high; 1 = vehicle-only enzyme, 0 = enzyme-free background; actives 0.16% (n = 330,000); AID 2524; activation factor at 10 µM;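 active = activation factor of the enzyme at least 2-fold when tested at 20 µM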
Target sequence (P09923 whole entry, looked up): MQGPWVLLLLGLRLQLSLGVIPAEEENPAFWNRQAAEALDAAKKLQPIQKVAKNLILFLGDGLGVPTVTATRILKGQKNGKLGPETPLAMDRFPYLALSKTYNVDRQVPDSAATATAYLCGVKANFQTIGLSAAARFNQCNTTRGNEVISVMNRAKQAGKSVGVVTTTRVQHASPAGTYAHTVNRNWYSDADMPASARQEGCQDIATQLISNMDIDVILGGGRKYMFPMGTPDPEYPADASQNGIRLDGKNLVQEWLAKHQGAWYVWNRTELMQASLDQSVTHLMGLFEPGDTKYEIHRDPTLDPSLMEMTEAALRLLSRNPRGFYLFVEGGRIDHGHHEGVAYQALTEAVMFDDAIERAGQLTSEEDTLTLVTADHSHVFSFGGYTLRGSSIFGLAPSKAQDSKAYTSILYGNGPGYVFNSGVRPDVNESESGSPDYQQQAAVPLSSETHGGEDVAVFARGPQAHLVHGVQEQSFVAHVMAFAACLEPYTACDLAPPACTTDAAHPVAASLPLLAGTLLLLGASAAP
mIAP block: mouse IAP inhibition | actives 0.2% (n = 330,000) | purified mouse IAP, CDP-Star luminescence, 30 min | inhibition, % at 10 µM;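 active = inhibition of at least 40% at 10 µM in the primary screen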;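 also: plate controls were DMSO with enzyme for no effect and no enzyme wells for full effect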
hIAP block: human IAP inhibition | P09923 | inhibition, % at 10 µM | actives 0.12% (n = 330,000) | AID 2544 | purified IAP, CDP-Star luminescence, 30 min;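 active = inhibition reaching a set limit with compound at 10 µM in the primary screen, cut at about 35% in these data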;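 also: plate controls were DMSO wells with enzyme for no effect and no-enzyme buffer wells for full effect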
mIAP inh conf: mouse IAP inhibition confirmation; purified mouse IAP, CDP-Star luminescence, 30 min; AID 434971; inhibition, % at 10 µM; shares compounds with mIAP block; actives 4.7% (n = 11,000);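 active = inhibition of at least 40% at 10 µM in either of the two replicates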;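 also: plate controls were DMSO wells with enzyme for no effect and buffer wells lacking enzyme for full effect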
An asterisk follows results filed as active; i = inactive; / = no result shown; ! = not active in a repeat.

SMILES	bIAP inhibitor	bIAP activator	mIAP activ	hIAP activ	mIAP block	hIAP block	mIAP inh conf
O=C(O)c1cc(S(=O)(=O)Nc2ccc3oc(=O)sc3c2)ccc1O	8	0.9	0.35	1.1	65*	-5	72*
COc1ccc(C2CC(c3ccccc3Br)=NN2c2ccc(S(N)(=O)=O)cc2)cc1 (stereo unspecified)	/	/	1.2	/	-17	/	/
Cc1ccc2c(c1)C1C=CCC1C(C(=O)O)N2 (stereo unspecified)	7	0.9	/	/	/	/	/
CC(C)=CCc1c(O)c(CC=C(C)C)c2c(c1O)-c1cc(O)c(O)cc1CC2	/	/	0.38	1	62*	0	60*
CCSc1nc2sc3c(c2c(=O)n1-c1ccccc1)CCN(C(C)C)C3	/	/	0.99	0.91	1	9	/
COc1ccc(S(=O)(=O)N(C)C[C@H]2Oc3ccc(NC(=O)Nc4ccccc4)cc3C(=O)N([C@H](C)CO)C[C@@H]2C)cc1	/	/	3.1*	0.98	-208	2	-115
Oc1ccc(Br)cc1-c1cc(-c2ccco2)[nH]n1	0	1	0.76	1.1	24	-14	/
NS(=O)(=O)c1ccc(-c2ccc(/C=C3\NC(=S)NC3=O)o2)cc1	/	/	0.1	1	90*	-1	77*
CCC1=NN2C(=N)/C(=C\c3ccc(SCc4ccco4)o3)C(=O)N=C2S1	13	0.9	0.26	0.83	74*	17	72*
N#C/C(=C\c1ccccc1Cl)C(=O)NC(=O)Oc1ccccc1	9	0.9	1	0.89	0	11	/
COc1ccc(N=C2SC(C(N)=O)CC(=O)N2CCc2ccc(OC)c(OC)c2)cc1 (stereo unspecified)	6	0.9	0.56	1.2	44*	-18	50*
Cc1cccc(NC(=O)NCCCCc2ccccc2)c1	/	/	2.3*	1.1	-132	-8	-138
C#CCOCCOCCOCCNc1nc(N2CCN(C(=O)CCCCCCCCCCNC(=O)[C@H]([C@@H](C)CC)n3cc(CCCCN=C(N)N)nn3)CC2)nc(N2CCN(C(=O)CCCCCCCCCCNC(=O)[C@H]([C@@H](C)CC)n3cc(CCCCN=C(N)N)nn3)CC2)n1	/	/	10*	1.5	i	-47	i
CC(C)Cn1c(N)c(C(=O)COC(=O)c2ccncc2)c(=O)n(C)c1=O	-8	1.1	1.1	1.3	-12	-27	/
NS(=O)(=O)c1ccc(NC(=S)NC(=O)/C=C/c2ccco2)cc1	9	0.9	0.092	0.96	91*	4	77*
CCCOc1ccccc1OCC(=O)Nc1cccc(S(=O)(=O)NC2=NCCC2)c1	/	/	1.1	1.1	-11	-10	/
CCCCNC(=O)Nc1ccc2c(c1)N(C)C(=O)c1ccccc1S2	/	/	2.7*	1.4	-172	-45	-124
COc1ccc(CNC2CC(C)N(C)CC2C)cc1OC (stereo unspecified)	/	/	1	1.3	-1	-31	/
CCN(CC)S(=O)(=O)c1cccc(C(=O)NC2CCCCC2)c1	3	1	0.93	0.94	7	6	/
O=C1/C(=C/c2ccco2)SC(=S)N1CCC(=O)N1CCCCC1CCO (stereo unspecified)	/	/	0.53	0.78	47*	22	57*
Cc1cccc(C)c1NC(=O)NC1CC2CCC(C1)N2Cc1cccs1 (stereo unspecified)	-12	1.1	1.1	1	-6	-1	/
C=Cc1c(C)c2cc3[nH]c(cc4nc(cc5nc(cc1[nH]2)C(C)=C5CCC(=O)O)C(CCC(=O)O)=C4C)c(C)c3C=C	/	/	0.58	0.86	42*!	14	42*
CC(C)Oc1ccc(S(=O)(=O)N2CCOCC2)cc1NC(=O)Cc1cccs1	/	/	0.96	0.97	4	3	/
CC(C)(C)c1ccc(/C=N/NC(=S)Nc2cccnc2)cc1	-3	1	1	1	-1	-3	/
C(=N\C(/N=C/c1ccco1)c1ccco1)/c1ccco1	-4	1	0.27	1.2	73*	-19	75*
SMILES	bIAP inhibitor	bIAP activator	mIAP activ	hIAP activ	mIAP block	hIAP block	mIAP inh conf
CC(=O)Nc1ccc(S(=O)(=O)/N=C2/NC(=O)/C(=C\c3ccco3)S2)cc1	-18	1.2	0.54	0.95	46*	5	49*
CCc1ccc(NC(=S)NC2CC3CCC(C2)N3Cc2ccco2)cc1 (stereo unspecified)	5	0.9	1.3	1	-32	-4	/
Cc1cc(Cl)ccc1C(=O)C1CCCN(C(=O)c2cnsn2)C1 (stereo unspecified)	12	0.9	1	1.1	-5	-6	/
CC/C(C)=N/Nc1nc2c(c(=O)[nH]c(=O)n2C)n1CCc1ccccc1	2	1	0.59	1.2	41*	-16	47*
OC[C@@H]1[C@@H](c2ccccc2)C(c2ccc(F)cc2)=NN1c1ccccc1	/	/	1.8	/	-84	/	/
COC(=O)c1ccc(NS(=O)(=O)c2ccc3[nH]c(=O)oc3c2)cc1	/	/	0.3	1.1	70*	-11	74*
COc1ccc(O)c(N)c1	-11	1.1	0.59	0.73	41*	26	48*
COc1cc([C@@H]2c3cc4c(cc3[C@@H](O[C@@H]3O[C@@H]5CO[C@@H](C)O[C@H]5[C@H](O)[C@H]3O)[C@H]3COC(=O)[C@H]23)OCO4)cc(OC)c1O	/	/	1.1	0.85	-5	15	/
O=C1c2cccc(O)c2C(=O)c2c(O)cc(CO)cc21	/	/	0.55	0.83	45*	17	52*
Nc1nnc(CC(=O)N/N=C/c2cc([N+](=O)[O-])cc(Br)c2O)s1	-19	1.2	0.53	1.1	48*	-9	46*
O=C1CC(=O)N(Cc2ccco2)C(=S)N1	-9	1.1	0.3	0.79	70*	21	75*
Cc1ccc(NC(=O)NCC2CCN(Cc3cccc(Cl)c3)CC2)cc1Cl	-14	1.1	4.2*	1.4	-322	-39	-87
CCN(CC)S(=O)(=O)c1cccc(NC(=O)Nc2cccc(C(F)(F)F)c2)c1	34	0.7	7.4*	1.2	i	-18	-357
CC(C)C1Nc2ccc(S(N)(=O)=O)cc2C2C=CCC21 (stereo unspecified)	-3	1	0.52	0.91	48*	10	45*
Cc1cc(O)c(N=Cc2cc3c(cc2[N+](=O)[O-])OCO3)cc1C	/	/	0.49	1.3	51*	-34	60*
C#CCOCCOCCOCCNc1nc(N2CCN(C(=O)CCCCCCCCCCNC(=O)[C@H](CCCCN)n3cc(CCCC(=O)O)nn3)CC2)nc(N2CCN(C(=O)CCCCCCCCCCNC(=O)[C@@H]([C@H](C)O)n3cc(C)nn3)CC2)n1	/	/	1.2	1	-19	-5	/
COc1ccc(O)c(/C=N/NC(=O)c2cc(=O)[nH]c3ccccc23)c1	/	/	0.98	1.5	2	-50	/
CCOC(=O)N1CCN(c2ccncc2S(=O)(=O)N2CCCCC2)CC1	/	/	0.9	0.99	10	1	/
Cc1cc(Cl)ccc1NC(=S)NCCC(c1ccccc1)c1ccccc1	-39	1.4	3.7*	1.1	-266	-9	-105
CS(=O)(=O)N1CCN(c2ccccc2NC(=O)c2cc3ccccc3o2)CC1	/	/	1	1.2	-2	-20	/
S=c1[nH]nc(-c2cc(-c3ccco3)[nH]n2)n1-c1ccccc1Cl	-29	1.3	0.43	1.3	57*	-27	74*
Cc1cc(C)cc(C(=O)N(NC(=O)Nc2ccc(Cl)cc2)C(C)(C)C)c1	-3	1	4.3*	1.3	-335	-30	-322
Cc1coc2cc3oc(=O)c(CCC(=O)NCCN4CCOCC4)c(C)c3cc12	/	/	1	0.97	-3	3	/

High-throughput results (PubChem BioAssay)
